The source of these data is ChEMBL document CHEMBL5705905, “Pharmacological targeting of kinases MST1 and MST2 augments tissue repair and regeneration” (Sci Transl Med, 2016).

As usually defined, the IC50 is the concentration needed to halve the response being measured.

Activity calls are given as the source filed them. The rule behind the calls is not given here.

In assay [1] the target is T1, Serine/threonine-protein kinase 3 (Homo sapiens, UniProt Q13188).
T1 sequence (Q13188 whole entry): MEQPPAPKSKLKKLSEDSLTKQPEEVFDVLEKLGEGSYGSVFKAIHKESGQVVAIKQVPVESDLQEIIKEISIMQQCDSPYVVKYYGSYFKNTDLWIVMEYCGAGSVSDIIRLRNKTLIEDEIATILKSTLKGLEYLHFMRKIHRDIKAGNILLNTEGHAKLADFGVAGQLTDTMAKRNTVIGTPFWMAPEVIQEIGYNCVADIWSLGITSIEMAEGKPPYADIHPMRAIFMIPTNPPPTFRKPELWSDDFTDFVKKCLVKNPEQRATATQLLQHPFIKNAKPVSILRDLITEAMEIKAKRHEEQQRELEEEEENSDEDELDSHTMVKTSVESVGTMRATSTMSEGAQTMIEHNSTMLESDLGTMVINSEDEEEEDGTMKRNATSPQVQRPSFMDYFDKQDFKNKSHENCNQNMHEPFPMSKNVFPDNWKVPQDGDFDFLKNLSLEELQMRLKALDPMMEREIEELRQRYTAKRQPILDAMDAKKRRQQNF
As to the kind of experiment: Inhibition of recombinant His-tagged full-length MST2 (unknown origin) expressing in Escherichia coli assessed as GST-tagged MOB1a phosphorylation level incubated for 30 mins by immunoblot analysis. On the technique in general: In western blotting, separated proteins are transferred to a membrane and probed.

The test system of assay [2] is Mus musculus. As to the kind of experiment: Protection against APAP induced liver injury in mouse assessed as liver centrilobular necrosis at 250 mg/kg, ip administered at 2.5 hrs. Format: functional, organism-based.
For assay [3], the system named is Mus musculus. As to the kind of experiment: Protection against APAP induced liver injury in mouse assessed as liver centrilobular necrosis at 250 mg/kg, ip administered at 3.5 hrs. Format: functional, organism-based.
Assay [4] relates to Mus musculus. As to the kind of experiment: Protection against APAP induced liver injury in mouse assessed as decrease in ALT level at 250 mg/kg, ip administered at 2.5 hrs. In kind it is functional, organism-based. Conditions: Serum.
Assay [5] concerns Mus musculus. The assay is described as follows: Protection against APAP induced liver injury in mouse assessed as liver centrilobular necrosis at 250 mg/kg, ip administered at 1.5 hrs. In kind it is functional. A digest of the protocol:
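Wild-type mice were given APAP orally. NAC at 250 mg/kg was then injected intraperitoneally at 1.5, 2.5 or 3.5 h after APAP. Liver centrilobular necrosis was then assessed.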

In assay [6] the test system is Mus musculus. As to the kind of experiment: Protection against APAP induced liver injury in mouse assessed as decrease in ALT level at 250 mg/kg, ip administered at 1.5 hrs. The conditions noted are these: Serum. In kind it is functional, organism-based.

On to `CN1C(=O)c2sccc2N(C)c2nc(Nc3ccc(S(C)(=O)=O)cc3)ncc21`, for which, in assay [1], the half-maximal inhibitory concentration (IC50) came out at 0.596 µM.

On to `CN1CCC(NS(=O)(=O)c2ccc(Nc3ncc4c(n3)N(C)c3ccsc3C(=O)N4C)cc2)CC1`, for which the IC50 in assay [1] turned out to be 3.84 µM.

As to `CN1C(=O)c2sccc2N(C)c2nc(Nc3ccc(S(=O)(=O)NC4CC4)cc3)ncc21`, the IC50 in assay [1] was 0.207 µM.

For the compound `CC(=O)N[C@@H](CS)C(=O)O` [ACETYLCYSTEINE], the outcome with Mus musculus [2] and in the assay with Mus musculus [3] was inactive. In addition, the outcome in the assay on Mus musculus [4], in the assay with Mus musculus [5] and in the assay with Mus musculus [6] was Active. In addition, the Activity in the assay with Mus musculus [5] (record 2) came out at 80%.

`CSc1ccc(Nc2ncc3c(n2)N(C)c2ccsc2C(=O)N3C)cc1`: in assay [1], the half-inhibitory concentration (IC50) was 1.16 µM.
